A short description of test [1]: Inhibition of PKA (unknown origin) using LRRASLG as substrate after 1 hr by fluorescence assay. Also noted: species or system Homo sapiens.
Test [2] addresses Protein kinase C eta type (Homo sapiens) (UniProt P24723). The test can be described thus: Inhibition of PKCeta (unknown origin) at 30 uM by microfluidic mobility shift assay relative to control. Put shortly:
(§1)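 Single-point screen against a 24-kinase panel in a commercial microfluidic assay format. Compounds were tested at 30 µM, with ATP at approximately the Km,[ATP] of each enzyme. H-89 was included on each assay plate as an internal control.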

The target of test [3] is T1, Serine/threonine-protein kinase Sgk2 (Homo sapiens) (UniProt Q9HBY8).
T1 sequence (whole entry): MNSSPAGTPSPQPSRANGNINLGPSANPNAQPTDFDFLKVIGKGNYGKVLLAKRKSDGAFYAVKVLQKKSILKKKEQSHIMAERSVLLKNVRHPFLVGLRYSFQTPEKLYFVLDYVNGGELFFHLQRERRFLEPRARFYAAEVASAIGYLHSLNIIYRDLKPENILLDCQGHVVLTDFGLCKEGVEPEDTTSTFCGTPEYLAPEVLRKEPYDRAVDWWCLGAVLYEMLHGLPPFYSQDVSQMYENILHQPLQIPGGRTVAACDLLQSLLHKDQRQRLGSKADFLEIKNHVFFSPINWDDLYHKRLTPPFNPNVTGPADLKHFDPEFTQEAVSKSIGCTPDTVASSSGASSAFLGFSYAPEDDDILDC
The experiment in a line: Inhibition of SGK2 (unknown origin) at 30 uM by microfluidic mobility shift assay relative to control. A digest of the protocol:
as §1

Test [4] concerns the target T2, Protein kinase C zeta type (Homo sapiens) (UniProt Q05513).
T2 sequence (whole entry): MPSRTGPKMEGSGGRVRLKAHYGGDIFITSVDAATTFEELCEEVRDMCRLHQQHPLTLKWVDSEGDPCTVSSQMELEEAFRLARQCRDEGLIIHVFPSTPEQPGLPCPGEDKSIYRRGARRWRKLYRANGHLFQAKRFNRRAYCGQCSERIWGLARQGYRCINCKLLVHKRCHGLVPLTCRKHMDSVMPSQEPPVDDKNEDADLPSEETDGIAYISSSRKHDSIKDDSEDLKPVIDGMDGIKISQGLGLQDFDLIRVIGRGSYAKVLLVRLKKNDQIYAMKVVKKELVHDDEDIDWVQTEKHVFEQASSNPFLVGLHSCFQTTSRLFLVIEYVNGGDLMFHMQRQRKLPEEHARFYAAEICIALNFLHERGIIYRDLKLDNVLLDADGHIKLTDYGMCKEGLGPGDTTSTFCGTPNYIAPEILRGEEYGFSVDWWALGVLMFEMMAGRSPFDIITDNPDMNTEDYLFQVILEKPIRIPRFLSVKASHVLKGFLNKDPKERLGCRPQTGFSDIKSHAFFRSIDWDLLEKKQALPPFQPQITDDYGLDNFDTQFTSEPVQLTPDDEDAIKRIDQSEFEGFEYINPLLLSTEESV
The test can be described thus: Inhibition of PKCzeta (unknown origin) at 30 uM by microfluidic mobility shift assay relative to control. Put shortly: as §1

The target of test [5] is Vascular endothelial growth factor receptor 2 (Homo sapiens) (UniProt P35968). The test can be described thus: Inhibition of KDR (unknown origin) at 30 uM by microfluidic mobility shift assay relative to control. Put shortly: (§2)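 Single-point screen at 30 µM test compound across a 24-kinase panel in a microfluidic assay format. ATP was set near each enzyme's Km,[ATP]. […] The pan-AGC inhibitor H-89 served as an internal control on every assay plate.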

In test [6] the target is Tyrosine-protein kinase SYK (Homo sapiens) (UniProt P43405). The experiment in a line: Inhibition of SYK (unknown origin) at 30 uM by microfluidic mobility shift assay relative to control. Put shortly:
as §1

In test [7] the target is Protein kinase C delta type (Homo sapiens) (UniProt Q05655). The test can be described thus: Inhibition of PKCdelta (unknown origin) at 30 uM by microfluidic mobility shift assay relative to control. Put shortly:
as §2

For test [8], the target named is Serine/threonine-protein kinase MARK2 (Homo sapiens) (UniProt Q7KZI7). The test can be described thus: Inhibition of MARK2 (unknown origin) at 30 uM by microfluidic mobility shift assay relative to control. Put shortly:
as §2

The target of test [9] is Fibroblast growth factor receptor 3 (Homo sapiens) (UniProt P22607). The experiment in a line: Inhibition of FGFR3 (unknown origin) at 30 uM by microfluidic mobility shift assay relative to control. Put shortly: as §2
Fibroblast growth factor receptor 3 (Homo sapiens), sequence (P22607 23-806 limits assumed): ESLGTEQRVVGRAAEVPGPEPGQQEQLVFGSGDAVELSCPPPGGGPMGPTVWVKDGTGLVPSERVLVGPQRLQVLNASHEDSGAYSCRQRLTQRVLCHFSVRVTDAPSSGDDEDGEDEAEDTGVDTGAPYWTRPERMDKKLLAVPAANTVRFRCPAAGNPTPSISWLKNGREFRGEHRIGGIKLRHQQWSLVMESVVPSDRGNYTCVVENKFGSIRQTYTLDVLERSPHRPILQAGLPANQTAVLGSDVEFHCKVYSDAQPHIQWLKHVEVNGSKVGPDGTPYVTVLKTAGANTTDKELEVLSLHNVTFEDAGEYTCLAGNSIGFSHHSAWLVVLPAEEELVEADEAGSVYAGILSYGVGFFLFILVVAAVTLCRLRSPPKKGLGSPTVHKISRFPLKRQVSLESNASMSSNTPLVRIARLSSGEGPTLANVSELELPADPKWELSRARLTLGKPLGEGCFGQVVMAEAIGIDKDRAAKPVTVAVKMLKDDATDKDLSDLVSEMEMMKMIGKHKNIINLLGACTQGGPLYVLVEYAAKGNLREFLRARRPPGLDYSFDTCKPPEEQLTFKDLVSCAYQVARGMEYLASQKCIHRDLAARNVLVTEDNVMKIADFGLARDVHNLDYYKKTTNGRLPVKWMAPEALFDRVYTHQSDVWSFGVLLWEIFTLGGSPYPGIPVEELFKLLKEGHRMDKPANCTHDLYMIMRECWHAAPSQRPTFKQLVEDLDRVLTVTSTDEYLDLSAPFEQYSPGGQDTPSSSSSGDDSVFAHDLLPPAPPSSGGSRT
For test [10], the target named is Fibroblast growth factor receptor 1 (Homo sapiens) (UniProt P11362). The test can be described thus: Inhibition of FGFR1 (unknown origin) at 30 uM by microfluidic mobility shift assay relative to control. A digest of the protocol:
as §2

In test [11] the target is Serine/threonine-protein kinase pim-2 (Homo sapiens) (UniProt Q9P1W9). The test can be described thus: Inhibition of PIM2 (unknown origin) at 30 uM by microfluidic mobility shift assay relative to control. A digest of the protocol: as §2
Serine/threonine-protein kinase pim-2 (Homo sapiens), sequence (Q9P1W9 whole entry, looked up): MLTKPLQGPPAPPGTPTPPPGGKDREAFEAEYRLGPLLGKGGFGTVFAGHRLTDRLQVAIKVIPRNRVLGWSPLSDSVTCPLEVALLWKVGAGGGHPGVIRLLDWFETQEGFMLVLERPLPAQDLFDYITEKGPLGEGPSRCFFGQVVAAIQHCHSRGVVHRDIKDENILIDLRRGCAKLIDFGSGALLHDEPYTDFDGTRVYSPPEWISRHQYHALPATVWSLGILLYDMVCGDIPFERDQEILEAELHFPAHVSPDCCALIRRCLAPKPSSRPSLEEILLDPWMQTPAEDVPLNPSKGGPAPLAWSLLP
Test [12] has as its target Ribosomal protein S6 kinase alpha-4 (Homo sapiens) (UniProt O75676). The experiment in a line: Inhibition of MSK2 (unknown origin) at 30 uM by microfluidic mobility shift assay relative to control. A digest of the protocol:
as §2

For test [13], the target named is Ribosomal protein S6 kinase alpha-3 (Homo sapiens) (UniProt P51812). The test can be described thus: Inhibition of RSK2 (unknown origin) at 30 uM by microfluidic mobility shift assay relative to control. A digest of the protocol:
as §1

In test [14] the target is RAC-gamma serine/threonine-protein kinase (Homo sapiens) (UniProt Q9Y243). The test can be described thus: Inhibition of AKT3 (unknown origin) at 30 uM by microfluidic mobility shift assay relative to control. Put shortly: as §2
RAC-gamma serine/threonine-protein kinase (Homo sapiens), sequence (Q9Y243 whole entry): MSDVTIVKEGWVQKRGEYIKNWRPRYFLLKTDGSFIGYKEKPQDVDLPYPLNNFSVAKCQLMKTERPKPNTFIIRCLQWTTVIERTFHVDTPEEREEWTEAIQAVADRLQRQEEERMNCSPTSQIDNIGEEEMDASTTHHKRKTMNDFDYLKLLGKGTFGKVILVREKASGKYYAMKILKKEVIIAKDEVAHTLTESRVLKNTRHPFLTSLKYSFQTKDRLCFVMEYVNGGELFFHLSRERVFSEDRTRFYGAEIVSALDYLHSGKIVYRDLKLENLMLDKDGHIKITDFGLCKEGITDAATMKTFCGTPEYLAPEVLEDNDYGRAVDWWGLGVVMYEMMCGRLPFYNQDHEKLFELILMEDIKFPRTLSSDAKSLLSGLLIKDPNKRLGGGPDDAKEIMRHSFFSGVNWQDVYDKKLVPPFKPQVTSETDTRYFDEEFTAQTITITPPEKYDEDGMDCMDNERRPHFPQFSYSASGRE

Molecules are shown by their SMILES.

A word on the IC50: it is the midpoint of a concentration-inhibition curve. Low values mean inhibition by little substance, high ones a need for much substance. What is called inhibition is the change of the read-out against control, counted positive when it falls.

Protein kinase C eta type (Homo sapiens), sequence (P24723 whole entry): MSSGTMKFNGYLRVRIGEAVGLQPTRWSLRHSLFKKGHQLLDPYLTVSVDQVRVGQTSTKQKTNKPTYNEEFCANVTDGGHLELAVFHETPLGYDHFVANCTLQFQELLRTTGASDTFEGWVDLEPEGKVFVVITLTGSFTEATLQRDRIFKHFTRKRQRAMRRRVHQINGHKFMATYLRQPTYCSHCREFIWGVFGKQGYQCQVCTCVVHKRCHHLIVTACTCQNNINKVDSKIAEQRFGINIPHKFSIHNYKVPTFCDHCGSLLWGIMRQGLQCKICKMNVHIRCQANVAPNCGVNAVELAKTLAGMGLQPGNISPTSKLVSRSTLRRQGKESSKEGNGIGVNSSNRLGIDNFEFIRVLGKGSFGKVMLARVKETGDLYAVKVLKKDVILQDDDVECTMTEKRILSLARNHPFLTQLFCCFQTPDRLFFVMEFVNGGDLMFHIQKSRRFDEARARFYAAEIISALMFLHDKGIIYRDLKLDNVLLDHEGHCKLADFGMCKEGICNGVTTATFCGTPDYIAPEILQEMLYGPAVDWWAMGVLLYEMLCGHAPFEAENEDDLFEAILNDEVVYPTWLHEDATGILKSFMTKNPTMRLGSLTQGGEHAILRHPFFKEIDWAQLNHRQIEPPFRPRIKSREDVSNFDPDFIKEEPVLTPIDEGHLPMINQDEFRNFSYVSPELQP
Ribosomal protein S6 kinase alpha-4 (Homo sapiens), sequence (O75676 whole entry, looked up): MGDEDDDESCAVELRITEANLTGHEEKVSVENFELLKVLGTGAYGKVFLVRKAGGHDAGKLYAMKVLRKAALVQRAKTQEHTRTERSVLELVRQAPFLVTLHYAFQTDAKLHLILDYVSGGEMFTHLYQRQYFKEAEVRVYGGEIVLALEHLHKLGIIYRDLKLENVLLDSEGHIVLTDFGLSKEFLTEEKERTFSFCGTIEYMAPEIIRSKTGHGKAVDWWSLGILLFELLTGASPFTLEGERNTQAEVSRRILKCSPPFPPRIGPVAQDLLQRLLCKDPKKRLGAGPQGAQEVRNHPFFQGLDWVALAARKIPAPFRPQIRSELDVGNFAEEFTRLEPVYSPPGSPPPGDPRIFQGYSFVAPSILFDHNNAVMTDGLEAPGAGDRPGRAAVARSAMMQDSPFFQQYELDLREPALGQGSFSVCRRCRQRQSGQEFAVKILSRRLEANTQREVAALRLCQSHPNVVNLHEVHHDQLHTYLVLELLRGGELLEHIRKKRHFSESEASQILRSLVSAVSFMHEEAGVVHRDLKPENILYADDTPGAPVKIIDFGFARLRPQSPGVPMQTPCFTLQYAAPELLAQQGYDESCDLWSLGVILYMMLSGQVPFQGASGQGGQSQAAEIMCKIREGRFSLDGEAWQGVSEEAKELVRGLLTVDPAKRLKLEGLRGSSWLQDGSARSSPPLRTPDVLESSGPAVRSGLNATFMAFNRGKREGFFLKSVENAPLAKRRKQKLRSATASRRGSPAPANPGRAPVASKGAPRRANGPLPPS
Protein kinase C delta type (Homo sapiens), sequence (Q05655 whole entry, looked up): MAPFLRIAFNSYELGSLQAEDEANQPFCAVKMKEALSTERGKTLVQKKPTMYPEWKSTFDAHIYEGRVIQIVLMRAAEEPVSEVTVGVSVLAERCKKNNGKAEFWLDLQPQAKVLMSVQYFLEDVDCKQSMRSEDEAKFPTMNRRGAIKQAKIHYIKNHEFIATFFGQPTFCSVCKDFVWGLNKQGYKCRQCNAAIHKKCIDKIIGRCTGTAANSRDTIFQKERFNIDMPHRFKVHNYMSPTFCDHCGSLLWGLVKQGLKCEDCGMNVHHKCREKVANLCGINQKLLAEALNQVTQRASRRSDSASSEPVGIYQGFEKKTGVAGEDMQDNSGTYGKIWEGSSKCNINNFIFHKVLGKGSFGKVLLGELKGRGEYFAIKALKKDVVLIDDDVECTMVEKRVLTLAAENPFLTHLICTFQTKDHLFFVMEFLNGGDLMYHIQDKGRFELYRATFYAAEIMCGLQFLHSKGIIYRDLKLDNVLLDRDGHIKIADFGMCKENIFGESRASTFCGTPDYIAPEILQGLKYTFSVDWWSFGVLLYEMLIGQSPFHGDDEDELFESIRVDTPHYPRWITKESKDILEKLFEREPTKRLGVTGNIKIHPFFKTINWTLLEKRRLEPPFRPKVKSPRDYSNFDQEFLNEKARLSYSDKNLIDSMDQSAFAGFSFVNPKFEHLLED
Ribosomal protein S6 kinase alpha-3 (Homo sapiens), sequence (P51812 whole entry): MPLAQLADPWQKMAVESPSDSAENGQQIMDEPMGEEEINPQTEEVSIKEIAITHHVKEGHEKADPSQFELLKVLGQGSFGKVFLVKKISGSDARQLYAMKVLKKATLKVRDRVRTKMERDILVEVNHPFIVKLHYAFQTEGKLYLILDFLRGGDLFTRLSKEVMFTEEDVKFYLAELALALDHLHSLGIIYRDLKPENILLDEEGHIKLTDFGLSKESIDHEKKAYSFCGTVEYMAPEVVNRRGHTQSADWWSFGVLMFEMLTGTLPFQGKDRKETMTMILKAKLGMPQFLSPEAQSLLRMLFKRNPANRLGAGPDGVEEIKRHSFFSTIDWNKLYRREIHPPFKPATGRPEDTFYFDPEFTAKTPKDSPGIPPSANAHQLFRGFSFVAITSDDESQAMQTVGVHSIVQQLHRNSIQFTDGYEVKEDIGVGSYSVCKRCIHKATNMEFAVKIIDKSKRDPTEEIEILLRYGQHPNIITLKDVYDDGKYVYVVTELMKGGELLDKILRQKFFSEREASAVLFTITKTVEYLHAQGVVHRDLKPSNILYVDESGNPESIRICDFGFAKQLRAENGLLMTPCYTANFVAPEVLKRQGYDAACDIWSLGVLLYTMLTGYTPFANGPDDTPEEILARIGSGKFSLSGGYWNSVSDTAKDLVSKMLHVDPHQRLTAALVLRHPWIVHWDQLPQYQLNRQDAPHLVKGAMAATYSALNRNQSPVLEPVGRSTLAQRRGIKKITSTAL

In test [1], `c1nc(N2CCC3(CCCNC3)CC2)c2nc[nH]c2n1` returned a half-maximal inhibitory concentration (IC50) of 0.08 µM.

For `O=S(=O)(c1cccc2cnccc12)N1CCCC2(CCCNC2)C1` (centres undefined), the concentration for half-maximal inhibition (IC50) in test [1] amounted to 3.6 µM.

In the case of `c1ccc(CC2CCC3(CCN(c4ncnc5[nH]cnc45)CC3)NC2)cc1` (racemic), the inhibition was 35% in [2]; 17% in test [3]; 0% in test [4]; 31% in [5]; 0% in test [6]; 27% in test [7]. The inhibition was determined as 47% in test [8]; 10% in test [9]; 42% in [10]; 13% in test [11]; 52% in test [12]; 63% in test [13]. Further, the inhibition in test [14] came out at 69%.

On to `c1ccc(CC2CCNC3(CCN(c4ncnc5[nH]cnc45)CC3)C2)cc1` (racemic), for which the inhibition amounted to 71% in [2]; 59% in test [3]; 0% in [4]; 11% in test [5]; 8% in [6]; 75% in test [7]. In addition, the inhibition in test [8] was 60%; in test [9] it was 7%; in [10] it was 44%; in test [11], 21%; in test [12] it was 100%; in test [13] it was 94%. Moreover, the inhibition in [14] was determined as 101%. In test [1], inhibition was half-maximal at 0.031 µM (IC50).

Compound `c1nc(N2CCC3(CCCCN3)CC2)c2nc[nH]c2n1` came in with an IC50 in test [1] of 1 µM.

Regarding `c1ccc(C2CCNC3(CCN(c4ncnc5[nH]cnc45)CC3)C2)cc1` (racemic), the inhibition in [2] came to 61%; in [3] it was 47%; in test [4], 0%; in test [5], 35%; in test [6] it was 24%; in test [7], 79%. Also, the inhibition in [8] was determined as 72%; in test [9] it was 7%; in [10], 27%; in [11] it was 4%; in test [12], 94%; in test [13] it was 84%. The inhibition in test [14] is 96%. The IC50 in [1] is 0.149 µM.

The record behind these values is ChEMBL document CHEMBL2417369, “Synthesis and evaluation of heteroaryl substituted diazaspirocycles as scaffolds to probe the ATP-binding site of protein kinases” (Bioorg Med Chem, 2013).
